Screening results deposited in PubChem by The Scripps Research Institute Molecular Screening Center.
TAAR1 agonist – agonists of human TAAR1; activation, % at 3 µM; Q96RJ0; hit rate 0.99% among 360,000; CHO RD-HGA16 TAAR1, Fluo-8 calcium fluorescence; vehicle wells 0%, saturating PEA agonist 100%; AID 624467;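 active = activation above the mean activation of all test compounds in the run plus 3 SD, cut at about 38% in these data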
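Repeats: no replicates (n 1) | Material: CHO-derived RD-HGA16 cells with stable Gα16 and human TAAR1 | Technique: Kinetic Fluo-8 calcium fluorescence | Schedule: 17-24 h seeding, 75 min 37 °C dye, 30 min RT | Evaluation: % activation from peak over basal fluorescence ratio, DMSO-to-PEA scaled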
CHO parental Ca – signal in parental CHO cells, OX1R antagonist counter-screen. inhibition, % at 5.6 µM. AID 463079. parental CHO-K1, ATP-induced calcium, Fluo-8 fluorescence. hit rate 0.63% among 330,000;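 active = inhibition above that plate's mean sample inhibition plus 3 SD, cut at about 26% in these data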;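 also: 0% = ATP-challenged DMSO wells and 100% = DMSO wells without ATP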
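Material – parental CHO cells · Reagent – ATP stimulus · Compound – single nominal dose of 5.6 µM per compound · Detection – Fluo-8 fluorescence · Read-out basis – percent inhibition of calcium signal · Controls – ATP-challenged DMSO wells low, unchallenged DMSO wells high · Repeats – no replicates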
TAAR1 antagonist – human TAAR1 antagonism; CHO RD-HGA16 TAAR1, Fluo-8 calcium fluorescence, antagonist; inhibition, % at 3 µM; Q96RJ0; AID 624466; hit rate 1.5% among 360,000;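 active = inhibition above a per-plate cutoff, the mean inhibition of test compounds on that plate plus 3 SD, cut at about 49% in these data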;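 also: 0% = DMSO plus EC80 beta-PEA response and 100% = DMSO alone without agonist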
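Test system – hTAAR1-expressing CHO RD-HGA16 cells, Gα16-coupled · Reagent – β-PEA at EC80 concentration, post-compound challenge · Compound dosing – 3 µM, single point · Timing – 140 s kinetic read after compound, 140 s after agonist · Detection – Fluo-8 intracellular calcium dye fluorescence, real-time kinetic reads · Control set – DMSO and EC80 PEA controls · Repeats – n of 1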
OX1R antag-1 – blocks the human orexin 1 receptor; OX1R-expressing cells, FRET antagonist read-out; inhibition, % at 6.6 µM; O43613; hit rate 1.8% among 330,000; in the data active = inhibition mostly above about 38%, no sharp cut-off; inactive = mostly below about 40%;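 also: 0% = agonist challenge alone and 100% = reference antagonist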
Target sequence (O43613 whole entry, looked up): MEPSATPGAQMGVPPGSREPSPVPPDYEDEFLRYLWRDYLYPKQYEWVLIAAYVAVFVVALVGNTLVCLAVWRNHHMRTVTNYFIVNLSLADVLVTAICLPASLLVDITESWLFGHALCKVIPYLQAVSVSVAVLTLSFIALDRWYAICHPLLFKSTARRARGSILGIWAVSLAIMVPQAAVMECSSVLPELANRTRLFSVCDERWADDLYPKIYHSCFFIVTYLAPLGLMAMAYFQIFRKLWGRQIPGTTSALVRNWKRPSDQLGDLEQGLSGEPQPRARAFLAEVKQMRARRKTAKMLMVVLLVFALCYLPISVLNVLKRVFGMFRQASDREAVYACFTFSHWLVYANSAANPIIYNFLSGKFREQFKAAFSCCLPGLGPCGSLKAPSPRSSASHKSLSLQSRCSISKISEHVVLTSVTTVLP
GPR7 antagonist – human neuropeptides B/W receptor 1 antagonism. P48145. GPR7-expressing cells, fluorescence antagonist assay. inhibition, % at 4.4 µM. hit rate 1.1% among 290,000. AID 1861; in the data active = inhibition above about 16%, passing the limit was not always enough;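 also: cells stimulated with the agonist NPW; 0% = agonist with vehicle and 100% = vehicle without agonist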
OX1R antag-2 – blocks the human orexin 1 receptor | AID 434989 | hit rate 0.43% among 330,000 | CHO/OX1R cells, Fluo-8 calcium fluorescence, orexin A | inhibition, % at 5 µM;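 active = inhibition above its plate's threshold, mean inhibition of all tested compounds on the plate plus 3 SD, cut at about 37% in these data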;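 also: 0% = orexin A challenge wells and 100% = SB-334867-A antagonist wells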
nonsel antag count – nonselective antagonism, TAAR1 counter-screen. shares compounds with TAAR1 antagonist. inhibition, % at 3 µM. hit rate 77% among 2,400. counterscreen cell line, calcium fluorescence, antagonist mode; in the data active = inhibition above about 22%;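 also: CHO-Ga16 host cells stimulated with ATP at an EC80 level; 0% = agonist EC80 plus vehicle and 100% = vehicle without agonist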
TAAR1 ant conf – confirmation of human TAAR1 antagonists | AID 651785 | inhibition, % at 3 µM | TAAR1-expressing cells, fluorescence antagonist read-out | hit rate 40% among 2,400 | shares compounds with TAAR1 antagonist; in the data active = inhibition above about 49%;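 also: CHO-Ga16 host cells challenged with agonist PEA near its EC80; 0% = agonist at EC80 plus vehicle and 100% = vehicle with no agonist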
Ga16 nonsel ag – nonselective Ga16 agonist in TAAR1 antagonist counter-screen. shares compounds with TAAR1 antagonist. Ga16-expressing cells, calcium fluorescence, agonist counterscreen. activation, % at 3 µM. hit rate 18% among 2,400. AID 651953; in the data active = activation above about 12%;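 also: 0% = vehicle wells and 100% = saturating stimulus response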
TAAR1 ag counter – TAAR1 agonism, antagonist counter-screen; hTAAR1 cell line, fluorescence activation, agonist mode; shares compounds with TAAR1 antagonist; AID 651955; hit rate 2% among 2,400; activation, % at 3 µM; in the data active = activation above about 37%;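 also: CHO cells stably expressing TAAR1 with calcium dye readout; 0% = DMSO vehicle and 100% = full agonist response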
Active calls of the source: *; . = not tested or not shown. Only some compounds are listed: those with a hit (about 4.5% of all), similar ones and a draw of the others.

SMILES	TAAR1 agonist	CHO parental Ca	TAAR1 antagonist	OX1R antag-1	GPR7 antagonist	OX1R antag-2	nonsel antag count	TAAR1 ant conf	Ga16 nonsel ag	TAAR1 ag counter
CCN(CC)c1nc(N2CCOCC2)nc2ccccc12	-2.1	-13.2	-12.6	6.3	0.6	-20.5	.	.	.	.
C[C@@H]1ON(C)[C@H]2C[C@H]3c4[nH]c5cccc(-c6ccc7c(c6)OCO7)c5c4CCN3C(=O)[C@@H]12	9.0	.	55.6*	.	.	.	23.1*	40.3	7.4	10.5
COc1ccc(CCNC(=O)c2ccccc2NC(=O)C2=C(C)OCCS2)cc1OC	14.8	-21.7	69.8*	41.2	-13.5	-11.7	30.3*	51.1*	9.9	14.8
CC(=O)N1CCc2c(sc(NC(=O)C3CCCCC3)c2C(N)=O)C1	6.0	-12.3	-15.0	5.9	-3.8	-7.2	.	.	.	.
COc1ccc(NC(=O)CN(C)C(=O)c2cc(-c3ccc(Cl)cc3)nc3ccccc23)cc1	7.9	-19.9	66.6*	20.8	.	-23.3	29.8*	41.5	9.1	5.5
O=C(NCc1ccccc1)C(c1ccc(O)cc1)N(C(=O)c1cnccn1)c1ccccc1 (stereo not drawn)	16.5	-16.0	62.7*	-2.1	-1.5	-13.9	33.7*	52.6*	10.6	10.7
O=C(NCc1nc2ccccc2[nH]1)C1=C[C@@H](c2ccc(C(F)(F)F)cc2)C[C@@H](OCc2ccc(CO)cc2)O1	11.8	-4.9	51.9*	10.3	.	-22.4	25.2*	23.4	5.5	6.4
CCOC(=O)C1=CCN(S(=O)(=O)c2ccc(Cl)cc2)C1c1ccc(Cl)c(Cl)c1 (stereo not drawn)	2.7	.	12.2	.	.	.	.	.	.	.
O=C1NC(=O)C2C3C=CC(C12)C1C(=O)NC(=O)C31 (stereo not drawn)	1.4	.	-25.2	.	.	.	.	.	.	.
COc1ccc(-c2cccc3[nH]c4c(c23)CCN2C(=O)[C@H]3[C@H](C)ON(C)[C@H]3C[C@@H]42)cc1	8.6	.	49.7*	.	.	.	21.8*	32.7	8.0	7.7
O=c1[nH]cnc2nn(C3OC(CO)C(O)C3O)nc12 (stereo not drawn)	1.7	.	-36.3	.	.	.	.	.	.	.
C/C=C(/C)C(=O)O[C@@H]1c2c(ccc3ccc(=O)oc23)O[C@@H]1C(C)(C)OC(=O)/C(C)=C\C	6.2	29.2	59.5*	52.8	-16.2	11.8	20.5	24.4	8.9	3.5
COc1ccc(-c2csc(NC(=O)c3cccc(N4C(=O)CCC4=O)c3)n2)cc1OC	8.5	-9.3	65.1*	7.8	.	-7.1	21.0	33.0	6.9	8.9
C/C(=N\NC(=O)c1ccncc1)c1cccc(NC(=O)c2ccc(C(C)(C)C)cc2)c1	10.4	-11.8	76.0*	26.1	-6.5	-27.7	37.0*	54.0*	10.8	8.1
CC1CCCN(S(=O)(=O)c2cccc(C(=O)NCC3CCCO3)c2)C1 (stereo not drawn)	0.5	-23.3	-9.9	-1.6	.	-32.8	.	.	.	.
CCN1C(=O)C(CC(=O)Nc2ccc(OC)cc2)N(CCCN2CCN(c3ccc(F)cc3)CC2)C1=S (stereo not drawn)	27.0	-19.3	65.6*	11.3	8.9	-11.5	32.3*	44.5	17.0*	15.2
COc1cccc(-c2cccc3c4c([nH]c23)[C@@H]2C[C@H]3[C@@H](C(=O)N2CC4)[C@H](C)ON3C)c1	6.0	.	52.7*	.	.	.	22.2*	36.1	4.9	8.7
O=C(COC(=O)c1ccccc1C(F)(F)F)NC(=O)NCc1ccco1	6.2	-12.0	-35.6	4.6	.	-11.2	.	.	.	.
NC(=O)C1CCN(C(=O)c2ccc3c(=O)n(Cc4ccco4)c(SCc4ccc([N+](=O)[O-])cc4)nc3c2)CC1	2.7	-19.9	49.3*	9.7	6.2	-27.8	30.8*	41.2	5.2	7.0
O=C(N/N=C/c1c[nH]c2ccc(Br)cc12)c1ccn(Cc2ccc(Cl)cc2)n1	16.2	-1.1	62.1*	14.2	4.3	-16.7	23.9*	41.9	4.2	11.4
